Laboratory results reported in ChEMBL document CHEMBL3860028, “Bioactive Phenanthrene and Bibenzyl Derivatives from the Stems of Dendrobium nobile” (J Nat Prod, 2016).
Values after ≈ are worked out from the molar mass of the structure shown.

What was measured:
Alternaria brassicicola = test: Antifungal activity against Alternaria brassicicola after 4 to 14 days by serial dilution method; format: functional
How it was run: (§1)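 Fungal strains kept on potato dextrose agar. Antifungal activity tested following NCCLS recommendations, with MIC values as the read-out. Prochloraz served as positive control.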

[1] = Cytotoxicity against human HeLa cells assessed as decrease in cell viability after 6 days by MTT assay; format: functional, cell-based; settings: 144 h
How it was run: (§2)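 Cell lines from College of Pharmacy, Hebei University, grown in DMEM with 5% fetal bovine serum at 37 °C under 5% CO2. Viability read by MTT method, IC50 values derived. Epirubicin served as positive control.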

[2] = Cytotoxicity against human MCF7 cells assessed as decrease in cell viability after 6 days by MTT assay; format: functional, cell-based; settings: MCF7, 144 h; how it was run: as §2
[3] = Cytotoxicity against human A549 cells assessed as decrease in cell viability after 6 days by MTT assay; format: functional, cell-based; settings: A549, 144 h; how it was run: as §2
[4] = Antifungal activity against Phytophthora parasitica var. nicotianae after 4 to 14 days by serial dilution method; format: functional; how it was run: as §1
Colletotrichum truncatum = test: Antifungal activity against Colletotrichum capsici after 4 to 14 days by serial dilution method; format: functional; how it was run: as §1
[5] = Antifungal activity against Bipolaris oryzae after 4 to 14 days by serial dilution method; format: functional
How it was run: (§3)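 Fungus maintained on potato dextrose agar. Antifungal activity determined as MIC following NCCLS (National […] for Clinical Laboratory Standards) recommendations, with prochloraz as the reference antifungal.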

[6] = Antifungal activity against Diaporthe medusaea nitschke after 4 to 14 days by serial dilution method; format: functional; settings: Diaporthe rudis; how it was run: as §1
[7] = Antifungal activity against Ceratocystis paradoxa moreau after 4 to 14 days by serial dilution method; format: functional; settings: Thielaviopsis; how it was run: as §1
[8] = Antifungal activity against Exserohilum turcicum after 4 to 14 days by serial dilution method; format: functional; settings: Setosphaeria turcica; how it was run: as §1
[9] = Antifungal activity against Pestallozzia theae after 4 to 14 days by serial dilution method; format: functional; how it was run: as §1
Alternaria citri = test: Antifungal activity against Alternaria citri after 4 to 14 days by serial dilution method; format: functional; how it was run: as §3

Row | SMILES | MIC (Alternaria brassicicola) [µM] | IC50 [1] [µM] | IC50 [2] [µM] | IC50 [3] [µM] | MIC [4] [µM] | MIC (Colletotrichum truncatum) [µM] | MIC [5] [µM] | MIC [6] [µM] | MIC [7] [µM] | MIC [8] [µM] | MIC [9] [µM] | MIC (Alternaria citri) [µM]
1 | COc1cc(O)c2c(c1)CCc1cc(O)c(-c3cc4cccc(O)c4c4c(OC)cc(O)cc34)cc1-2 | > 400 | > 10 | > 10 | > 10 | > 400 | > 400 | > 400 | > 400 | > 400 | > 400 | > 400 | > 400
2 | COc1cc2c(c(OC)c1O)-c1ccc(O)cc1CC2 [FLAVANTHRIDIN] | > 400 | > 10 | > 10 | > 10 | > 400 | > 400 | > 400 | > 400 | > 400 | > 400 | > 400 | > 400
3 | COc1cc(O)cc(CCc2ccc(O)c(OC)c2)c1 [GIGANTOL] | 182 (≈ 50 µg/mL) | > 10 | > 10 | > 10 | 365 (≈ 100 µg/mL) | 91.2 (≈ 25 µg/mL) | 182 (≈ 50 µg/mL) | 91.2 (≈ 25 µg/mL) | 91.2 (≈ 25 µg/mL) | 182 (≈ 50 µg/mL) | 91.2 (≈ 25 µg/mL) | 91.2 (≈ 25 µg/mL)
4 | COc1c(O)cc2c(c1OC)-c1ccc(O)cc1CC2 [ERIANTHRIDIN] | > 400 | > 10 | > 10 | > 10 | > 400 | > 400 | > 400 | > 400 | > 400 | > 400 | > 400 | > 400
5 | COc1cc(O)c2c(c1)CCc1cc(Oc3cc(OC)c(O)c4c3CCc3cc(O)ccc3-4)ccc1-2 | > 400 | > 10 | > 10 | > 10 | > 400 | > 400 | > 400 | > 400 | > 400 | > 400 | > 400 | > 400
6 | COC1=CC(=O)c2c(ccc3cc(O)c(O)cc23)C1=O | > 400 | > 10 | > 10 | > 10 | > 400 | > 400 | > 400 | > 400 | > 400 | > 400 | > 400 | > 400
7 | COc1c(O)cc2ccc3cc(O)ccc3c2c1OC [NUDOL] | > 400 | > 10 | > 10 | > 10 | > 400 | > 400 | > 400 | > 400 | > 400 | > 400 | > 400 | > 400
8 | CCCN(CCOc1c(Cl)cc(Cl)cc1Cl)C(=O)n1ccnc1 [PROCHLORAZ] | 33.3 (≈ 12.5 µg/mL) |  |  |  | 133 (≈ 50.2 µg/mL) | 33.3 (≈ 12.5 µg/mL) | 133 (≈ 50.2 µg/mL) | 133 (≈ 50.2 µg/mL) | 66.7 (≈ 25.1 µg/mL) | 33.3 (≈ 12.5 µg/mL) | 66.7 (≈ 25.1 µg/mL) | 66.7 (≈ 25.1 µg/mL)
9 | Oc1cccc(CCc2cc(O)cc(O)c2)c1 | > 400 | > 10 | > 10 | > 10 | 218 (≈ 50.1 µg/mL) | 109 (≈ 25 µg/mL) | 109 (≈ 25 µg/mL) | 217 (≈ 50.1 µg/mL) | 109 (≈ 25 µg/mL) | 109 (≈ 25 µg/mL) | 217 (≈ 50.1 µg/mL) | 109 (≈ 25 µg/mL)
10 | COc1c(O)cc2ccc3c(OC)c(O)ccc3c2c1OC | > 400 | > 10 | > 10 | > 10 | > 400 | > 400 | > 400 | > 400 | > 400 | > 400 | > 400 | > 400
11 | COC1=CC(=O)C[C@]2(CCc3cccc(O)c32)C1=O | > 400 | 9.8 | 9.4 | 9.9 | > 400 | > 400 | > 400 | > 400 | > 400 | > 400 | > 400 | > 400
12 | O=C1C=CC(=O)C2=C1CCc1cc(O)ccc12 | > 400 | > 10 | > 10 | > 10 | > 400 | > 400 | > 400 | > 400 | > 400 | > 400 | > 400 | > 400
13 | COc1cc2c(c(O)c1OC)-c1ccc(O)cc1CC2 [EPHEMERANTHOL A] | > 400 | > 10 | > 10 | > 10 | > 400 | > 400 | > 400 | > 400 | > 400 | > 400 | > 400 | > 400
14 | COc1cc(O)c2c(c1)CCc1cc(O)ccc1-2 [LUSIANTHRIDIN] | > 400 | > 10 | > 10 | > 10 | > 400 | > 400 | > 400 | > 400 | > 400 | > 400 | > 400 | > 400
15 | COC1=CC(=O)C[C@H]2CCc3cccc(O)c3[C@@]12O | > 400 | > 10 | > 10 | > 10 | > 400 | > 400 | > 400 | > 400 | > 400 | > 400 | > 400 | > 400
16 | COc1cc(O)c2c(c1)CCc1cc(O)c(-c3c(O)c4cccc(O)c4c4c(OC)cc(OC)cc34)cc1-2 | > 400 | > 10 | > 10 | > 10 | > 400 | > 400 | > 400 | > 400 | > 400 | > 400 | > 400 | > 400
17 | COc1cc(O)c2c(c1)CCc1cccc(O)c1-2 | > 400 | > 10 | > 10 | > 10 | > 400 | > 400 | > 400 | > 400 | > 400 | > 400 | > 400 | > 400
18 | COc1cc(O)cc(CCc2cccc(O)c2)c1 [BATATASIN III] | 102 (≈ 25 µg/mL) | > 10 | > 10 | > 10 | 205 (≈ 50.1 µg/mL) | 102 (≈ 25 µg/mL) | 102 (≈ 25 µg/mL) | 205 (≈ 50.1 µg/mL) | 102 (≈ 25 µg/mL) | 102 (≈ 25 µg/mL) | 205 (≈ 50.1 µg/mL) | 102 (≈ 25 µg/mL)
19 | COC1=CC(=O)C[C@@]2(CCc3cccc(O)c32)C1=O | > 400 | 9.8 | 9.4 | 9.9 | > 400 | > 400 | > 400 | > 400 | > 400 | > 400 | > 400 | > 400
20 | COc1cc(O)cc2c1-c1c(O)cccc1CC2 [HIRCINOL] | > 400 | > 10 | > 10 | > 10 | > 400 | > 400 | > 400 | > 400 | > 400 | > 400 | > 400 | > 400
21 | COc1cc(OC)c2c(cc(O)c3cccc(O)c32)c1-c1ccc(O)c2c1ccc1cc(O)cc(OC)c12 | > 400 | > 10 | > 10 | > 10 | > 400 | > 400 | > 400 | > 400 | > 400 | > 400 | > 400 | > 400
22 | COc1cc(CCc2cc(O)cc(O)c2)ccc1O [TRISTIN] | 192 (≈ 50.1 µg/mL) | > 10 | > 10 | > 10 | 385 (≈ 100 µg/mL) | 96.2 (≈ 25 µg/mL) | 96.2 (≈ 25 µg/mL) | 192 (≈ 50.1 µg/mL) | 96.2 (≈ 25 µg/mL) | 385 (≈ 100 µg/mL) | 96.2 (≈ 25 µg/mL) | 96.2 (≈ 25 µg/mL)
23 | COc1cc(O)c2c(c1-c1c(OC)cc(O)c3c1CCc1cc(O)ccc1-3)CCc1cc(O)ccc1-2 | > 400 | > 10 | > 10 | > 10 | > 400 | > 400 | > 400 | > 400 | > 400 | > 400 | > 400 | > 400
24 | COc1cc(O)cc2ccc3c(-c4c(O)cc(OC)c5c4ccc4cccc(O)c45)ccc(O)c3c12 | > 400 | > 10 | > 10 | > 10 | > 400 | > 400 | > 400 | > 400 | > 400 | > 400 | > 400 | > 400
25 | COc1cc(O)cc2ccc3cccc(O)c3c12 [MOSCATIN] | > 400 | > 10 | > 10 | > 10 | > 400 | > 400 | > 400 | > 400 | > 400 | > 400 | > 400 | > 400
